Test results: PubChem BioAssay
Active and inactive are the calls of the source.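 How the source made its calls, unless noted: active means viability loss from added drug above about 55%, and viability with drug at most 40%, in both replicates (limit read from the data, passing the limit was not always enough); inconclusive means both conditions met in only one replicate; inactive means neither replicate meets both conditions.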

How the values were obtained:
[1] = SK-BR-3 cell growth inhibitors, pilot screen, 24 h, human (AID 572;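 active means viability at or below 10% of carrier control in both of two separate runs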;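 further: compound exposure lasted between 18 and 24 h rather than exactly 24 h; 100% = carrier-treated control wells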); settings: SK-BR-3 viability, CellTiter-Glo luminescence, at 10 µM, stronger effect = lower value
[2] = HUVEC growth inhibition – cell-based, human, primary screen (AID 575;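 active means viability at or below 30% in both replicate assays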;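 further: 100% = median of untreated cell wells with 0.1% DMSO on each plate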); settings: HUVEC proliferation, CellTiter-Glo luminescence, 72 h; at 10 µM; stronger effect = lower value
Method in brief: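 material = primary HUVEC, no more than 12 passages | input = 1250 cells per well | controls = vehicle and MePR control wells | measured by = CTG luminescence | times = 72 h compound incubation | format = collagen-coated 384-well format | read-out = % viability vs DMSO wells | doses = single 10 µM dose, 0.1% DMSO, from 5x medium stock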

[3] = growth inhibitors of H69AR lung tumor, primary screen, human, duplicate replicates (AID 580;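 active means viability at or under a set limit in both replicates, limit being median viability minus 3 SD, cut at about 48% in these data, passing the limit was not always enough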;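 further: 100% = mean luminescence of untreated wells and 0% = no signal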); settings: H69AR lung tumor cells viability, ATP luminescence, 72 h; at 10 µM; stronger effect = lower value
[4] = reversal of MRP1-mediated doxorubicin resistance, pilot screen, H69AR cells, doxorubicin co-treatment (AID 601); settings: CellTiter-Glo, 72 h, at 10 µM; for differential viability (reversal): stronger effect = higher value
[5] = 384-well plate pilot, post-Golgi transport modulator project, inhibition of yeast transport mutant growth (AID 636; in the data active means inhibition above about 31%); settings: absorbance 615 nm, about 18 h, stronger effect = higher value
[6] = growth suppression of yeast trafficking mutant, preliminary HTS, modulators of trafficking downstream of Golgi apparatus project, 1536-format plate, OD 615 nm (AID 637; in the data active means inhibition above about 30%); settings: yeast transport mutant growth, absorbance 615 nm, 18 h; stronger effect = higher value
[7] = H69AR cells + 2 uM doxorubicin, measured here: viability with 2 uM doxorubicin, stronger effect = lower value
[8] = H69AR cells, compound alone cytotoxicity

## Cc1ccc2nc(-c3ccccn3)cc(C(=O)N3CCN(c4ncccn4)CC3)c2c1
[1]
  viability: 100% (inactive)
[2]
  viability: 102% (inactive)
[3]
  viability: 77.8% (inactive)
[4]; H69AR cells + 2 uM doxorubicin
  differential viability (reversal): -5.74% (inactive)
[4]; [7]
  viability: 83.5%
[4]; [8]
  viability: 77.8%
[5]
  inhibition: -2.7% (inactive)
[6]
  inhibition: 0.91% (inactive)

## O=C(NCc1ccco1)c1ccccc1Nc1ccc(F)cc1
[1]
  viability: 80% (inactive)
[2]
  viability: 97.1% (inactive)
[3]
  viability: 79.2% (inactive)
[4]; H69AR cells + 2 uM doxorubicin
  differential viability (reversal): 5.57% (inactive)
[4]; [7]
  viability: 73.6%
[4]; [8]
  viability: 79.2%
[5]
  inhibition: -7.03% (inactive)
[6]
  inhibition: -7.09% (inactive)

## C=CCN1C(=O)C2(/C(=C(\O)c3ccc4c(c3)OCCO4)C(=O)C(=O)N2CCCOC)c2ccccc21 (configuration not stated)
[1]
  viability: 109% (inactive)
[2]
  viability: 96.6% (inactive)
[3]
  viability: 95.9% (inactive)
[4]; H69AR cells + 2 uM doxorubicin
  differential viability (reversal): 11.2% (inactive)
[4]; [7]
  viability: 84.7%
[4]; [8]
  viability: 95.9%
[5]
  inhibition: -8.36% (inactive)
[6]
  inhibition: 0.48% (inactive)

## O=C(C1=C(O)C(=O)N(c2ncccn2)C1c1cccc(Cl)c1)c1ccco1 (configuration not stated)
[1]
  viability: 119% (inactive)
[2]
  viability: 93% (inactive)
[3]
  viability: 89.2% (inactive)
[4]; H69AR cells + 2 uM doxorubicin
  differential viability (reversal): -3.12% (inactive)
[4]; [7]
  viability: 92.4%
[4]; [8]
  viability: 89.2%
[5]
  inhibition: 2.33% (inactive)
[6]
  inhibition: 1.29% (inactive)

## O=C(NCC1CCCO1)c1ccc(C(=O)NCC2CCCO2)cc1 (configuration not stated)
[1]
  viability: 97% (inactive)
[2]
  viability: 108% (inactive)
[3]
  viability: 113% (inactive)
[4]; H69AR cells + 2 uM doxorubicin
  differential viability (reversal): 11.3% (inactive)
[4]; [7]
  viability: 101%
[4]; [8]
  viability: 113%
[5]
  inhibition: -6.76% (inactive)
[6]
  inhibition: -4% (inactive)

## CC1(C)CC(=O)C=C(NC2CCS(=O)(=O)C2)C1 (configuration not stated)
[1]
  viability: 97% (inactive)
[2]
  viability: 107% (inactive)
[3]
  viability: 91.3% (inactive)
[4]; H69AR cells + 2 uM doxorubicin
  differential viability (reversal): -0.825% (inactive)
[4]; [7]
  viability: 92.2%
[4]; [8]
  viability: 91.3%
[5]
  inhibition: 0% (inactive)
[6]
  inhibition: 6.89% (inactive)

## CCOC(=O)c1cc2sc(C)cc2n1CC(=O)Nc1cccc(C)c1C
[1]
  viability: 90% (inactive)
[2]
  viability: 99.2% (inactive)
[3]
  viability: 91.2% (inactive)
[4]; H69AR cells + 2 uM doxorubicin
  differential viability (reversal): -3.05% (inactive)
[4]; [7]
  viability: 94.2%
[4]; [8]
  viability: 91.2%
[5]
  inhibition: -5.81% (inactive)
[6]
  inhibition: -5.82% (inactive)

## Cn1c(=O)c2c(nc(NCCNC(=O)c3ccco3)n2Cc2ccccc2Cl)n(C)c1=O
[1]
  viability: 80% (inactive)
[2]
  viability: 112% (inactive)
[3]
  viability: 72.5% (inactive)
[4]; H69AR cells + 2 uM doxorubicin
  differential viability (reversal): 5.75% (inactive)
[4]; [7]
  viability: 66.7%
[4]; [8]
  viability: 72.5%
[5]
  inhibition: -7.57% (inactive)
[6]
  inhibition: -4.36% (inactive)

## CCOC(=O)c1sc(NC(=O)CSc2ncn(-c3ccccc3)n2)nc1C
[1]
  viability: 109% (inactive)
[2]
  viability: 97.5% (inactive)
[3]
  viability: 82.9% (inactive)
[4]; H69AR cells + 2 uM doxorubicin
  differential viability (reversal): -5.19% (inactive)
[4]; [7]
  viability: 88.1%
[4]; [8]
  viability: 82.9%
[5]
  inhibition: -7.95% (inactive)
[6]
  inhibition: 3.09% (inactive)

## COc1ccc(-c2nnc(SCC(=O)Nc3sc4c(c3C#N)CCC4)n2CC2CCCO2)cc1 (configuration not stated)
[1]
  viability: 89% (inactive)
[2]
  viability: 97% (inactive)
[3]
  viability: 93.8% (inactive)
[4]; H69AR cells + 2 uM doxorubicin
  differential viability (reversal): 19.5% (inactive)
[4]; [7]
  viability: 74.4%
[4]; [8]
  viability: 93.8%
[5]
  inhibition: 2.43% (inactive)
[6]
  inhibition: -1.43% (inactive)

## OC1C=CSc2nc3ccccc3n21 (configuration not stated)
[1]
  viability: 83.5% (inactive)
[2]
  viability: 79% (inactive)
[3]
  viability: 66.8% (inactive)
[4]; H69AR cells + 2 uM doxorubicin
  differential viability (reversal): -8.25% (inactive)
[4]; [7]
  viability: 75%
[4]; [8]
  viability: 66.8%
[5]
  inhibition: -5.68% (inactive)
[6]
  inhibition: 1.8% (inactive)

## Cn1c(=O)c2c(nc(Br)n2CCSc2nnnn2-c2ccccc2)n(C)c1=O
[1]
  viability: 76% (inactive)
[2]
  viability: 105% (inactive)
[3]
  viability: 80.4% (inactive)
[4]; H69AR cells + 2 uM doxorubicin
  differential viability (reversal): -14.9% (inactive)
[4]; [7]
  viability: 95.3%
[4]; [8]
  viability: 80.4%
[5]
  inhibition: -4.59% (inactive)
[6]
  inhibition: -7.27% (inactive)

## Cc1[nH]nc(N=CC2=C(O)CC(C)(C)CC2=O)c1-c1ccccc1
[1]
  viability: 85% (inactive)
[2]
  viability: 100% (inactive)
[3]
  viability: 88.6% (inactive)
[4]; H69AR cells + 2 uM doxorubicin
  differential viability (reversal): -6.69% (inactive)
[4]; [7]
  viability: 95.3%
[4]; [8]
  viability: 88.6%
[5]
  inhibition: -0.95% (inactive)
[6]
  inhibition: 1.09% (inactive)

## Cc1ccc(C2=N/C(=C/N3CCOCC3)C(=O)O2)cc1
[1]
  viability: 84% (inactive)
[2]
  viability: 82.5% (inactive)
[3]
  viability: 90.6% (inactive)
[4]; H69AR cells + 2 uM doxorubicin
  differential viability (reversal): 13.1% (inactive)
[4]; [7]
  viability: 77.5%
[4]; [8]
  viability: 90.6%
[5]
  inhibition: -2.08% (inactive)
[6]
  inhibition: -7.21% (inactive)

## Cn1c(=O)[nH]c(=O)c2c1nc(N1CCc3ccccc3C1)n2CCSc1nc2ccccc2s1
[1]
  viability: 72% (inactive)
[2]
  viability: 79.5% (inactive)
[3]
  viability: 75.2% (inactive)
[4]; H69AR cells + 2 uM doxorubicin
  differential viability (reversal): 1.51% (inactive)
[4]; [7]
  viability: 73.7%
[4]; [8]
  viability: 75.2%
[5]
  inhibition: -5.48% (inactive)
[6]
  inhibition: 2.9% (inactive)

## Cc1cc(NS(=O)(=O)c2ccc(NC(=O)COc3ccc(Cl)cc3)cc2)no1
[1]
  viability: 100% (inactive)
[2]
  viability: 107% (inactive)
[3]
  viability: 84.1% (inactive)
[4]; H69AR cells + 2 uM doxorubicin
  differential viability (reversal): -1.13% (inactive)
[4]; [7]
  viability: 85.2%
[4]; [8]
  viability: 84.1%
[5]
  inhibition: -9.32% (inactive)
[6]
  inhibition: -5.27% (inactive)

## Cc1ccc(C(C(=O)NC2CCCCC2)N(C(=O)c2csnn2)C2CCCC2)o1 (configuration not stated)
[1]
  viability: 108% (inactive)
[2]
  viability: 101% (inactive)
[3]
  viability: 80.4% (inactive)
[4]; H69AR cells + 2 uM doxorubicin
  differential viability (reversal): 1.01% (inactive)
[4]; [7]
  viability: 79.4%
[4]; [8]
  viability: 80.4%
[5]
  inhibition: -0.65% (inactive)
[6]
  inhibition: -2.46% (inactive)

## Cc1ccc(CNc2cc(-c3nn4c(C)nnc4s3)ccc2C)s1
[1]
  viability: 88% (inactive)
[2]
  viability: 45.1% (inactive)
[3]
  viability: 58.8% (inactive)
[4]; H69AR cells + 2 uM doxorubicin
  differential viability (reversal): 18.3% (inactive)
[4]; [7]
  viability: 40.5%
[4]; [8]
  viability: 58.8%
[5]
  inhibition: -2.6% (inactive)
[6]
  inhibition: 12.3% (inactive)

## O=C(O)CSC1CC(=O)N(c2ccc(Cl)c(Cl)c2)C1=O (configuration not stated)
[1]
  viability: 104% (inactive)
[2]
  viability: 109% (inactive)
[3]
  viability: 98.8% (inactive)
[4]; H69AR cells + 2 uM doxorubicin
  differential viability (reversal): 7.75% (inactive)
[4]; [7]
  viability: 91.1%
[4]; [8]
  viability: 98.8%
[5]
  inhibition: -8.38% (inactive)
[6]
  inhibition: 0.36% (inactive)

## O=C(CSc1nnc(Cc2ccccc2)n1-c1cccc(Cl)c1)N1CCOCC1
[1]
  viability: 106% (inactive)
[2]
  viability: 94.2% (inactive)
[3]
  viability: 85.6% (inactive)
[4]; H69AR cells + 2 uM doxorubicin
  differential viability (reversal): 4.24% (inactive)
[4]; [7]
  viability: 81.3%
[4]; [8]
  viability: 85.6%
[5]
  inhibition: -4.8% (inactive)
[6]
  inhibition: -7.64% (inactive)

## Cc1c(NC(=O)C(C)OC(=O)c2cc3c4ccccc4n(C)c3s2)c(=O)n(-c2ccccc2)n1C (configuration not stated)
[1]
  viability: 94% (inactive)
[2]
  viability: 80.8% (inactive)
[3]
  viability: 78.4% (inactive)
[4]; H69AR cells + 2 uM doxorubicin
  differential viability (reversal): -10% (inactive)
[4]; [7]
  viability: 88.4%
[4]; [8]
  viability: 78.4%
[5]
  inhibition: -11.4% (inactive)
[6]
  inhibition: 1.13% (inactive)

## CCCCNc1cc(C(=O)O)cc(S(N)(=O)=O)c1Oc1ccccc1
[1]
  viability: 121% (inactive)
[2]
  viability: 87% (inactive)
[3]
  viability: 114% (inactive)
[4]; H69AR cells + 2 uM doxorubicin
  differential viability (reversal): 23.6% (inactive)
[4]; [7]
  viability: 90.5%
[4]; [8]
  viability: 114%
[5]
  inhibition: -1.56% (inactive)
[6]
  inhibition: 7.17% (inactive)

## COCCCN1C(=O)C(O)=C(C(C)=O)C1c1ccccn1 (configuration not stated)
[1]
  viability: 106% (inactive)
[2]
  viability: 102% (inactive)
[3]
  viability: 86.6% (inactive)
[4]; H69AR cells + 2 uM doxorubicin
  differential viability (reversal): 0.675% (inactive)
[4]; [7]
  viability: 85.9%
[4]; [8]
  viability: 86.6%
[5]
  inhibition: -3.73% (inactive)
[6]
  inhibition: -1.45% (inactive)

## O=C(COC(=O)C12CC3CC(CC(C3)C1)C2)NCc1ccco1
[1]
  viability: 101% (inactive)
[2]
  viability: 98.5% (inactive)
[3]
  viability: 64.6% (inactive)
[4]; H69AR cells + 2 uM doxorubicin
  differential viability (reversal): -21.4% (inactive)
[4]; [7]
  viability: 86%
[4]; [8]
  viability: 64.6%
[5]
  inhibition: -4.16% (inactive)
[6]
  inhibition: -3.93% (inactive)
